This is a sample that favours compounds with a hit; in the whole collection about 3.1% have one here.
MBD2 inh – inhibitors of MBD2 binding to methylated DNA, primary screen, biochemical, TR-FRET, DNA-binding domain, human; MBD2 binding to methylated oligonucleotide; inhibition, % at 4.4 µM; 370,000 tested, 0.31% active; Methyl-CpG-binding domain protein 2 (Homo sapiens), Q9UBB5; in the data active = inhibition above about 13%
ABHD5-PLIN5 inh – ABHD5-PLIN5 interaction inhibitors, primary screen, cell lysate, split luciferase complementation, luminescence. Split G. princeps luciferase complementation, 4 h. inhibition, % at 4 µM. Perilipin-5 (Homo sapiens) + 1-acylglycerol-3-phosphate O-acyltransferase ABHD5 (Homo …. 360,000 tested, 0.78% active;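 active = inhibition above the mean inhibition across every tested compound plus 3 SD, cut at about 22% in these data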;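 also: 0% = DMSO only wells and the 100% control is not disclosed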
LEDGF integ inh – blockers of LEDGF/p75-dependent integrase strand transfer – biochemical, TR-FRET, high throughput, primary screen | 370,000 tested, 0.64% active | inhibition, % at 3.7 µM | HIV-1 integrase (with human LEDGF/p75) | TR-FRET IN-LEDGF/p75 DNA integration, Eu/Cy5;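 active = inhibition above the screen-wide mean plus 3 SD, cut at about 13% in these data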;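 also: signal is the Cy5 over europium emission ratio at 671 and 618 nm; 0% = plate median of compound wells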
RBBP9 inh – human RBBP9 inhibitors, primary screen, biochemical, fluorescence polarization, FP-Rh probe, HTS. AID 1515, 2009. Serine hydrolase RBBP9 (Homo sapiens), O75884. 220,000 tested, 0.2% active. inhibition, % at 7.94 µM. recombinant RBBP9;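 active = inhibition above the campaign mean of all tested compounds plus 3 SD, cut at about 14% in these data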;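 also: plate controls were DMSO wells with RBBP9 for no effect and wells lacking RBBP9 protein for full effect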
Target sequence (O75884 whole entry, looked up): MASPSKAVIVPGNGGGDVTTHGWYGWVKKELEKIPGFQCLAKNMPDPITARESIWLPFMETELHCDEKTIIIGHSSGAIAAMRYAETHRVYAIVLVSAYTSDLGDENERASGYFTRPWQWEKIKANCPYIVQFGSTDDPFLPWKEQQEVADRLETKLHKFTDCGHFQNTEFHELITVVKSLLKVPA
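Test system – recombinant human RBBP9 · Input – RBBP9 2.5 µM in dispensing solution, pre-mixing · Medium – Tris buffer pH 8.0, NaCl, Pluronic · Schedule – preincubation 30 min plus labeling 45 min at 25 °C · Measured by – fluorescence polarization · Measure – % inhibition · Controls – DMSO and no-protein wells · Replicates – one well per compound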
UHRF1 binding – UHRF1 methylated DNA binding inhibitors, primary screen, counter-screen for MBD2 inhibitor project, biochemical, TR-FRET, human UHRF1, single concentration | UHRF1 binding to methylated oligo | inhibition, % at 4.4 µM | 370,000 tested, 0.75% active | AID 687016, 2013; in the data active = inhibition above about 21%;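 also: UHRF1 SRA domain binding a hemimethylated CpG hairpin DNA probe; 0% = median of test compound wells and 100% = reference inhibitor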
PRMT1 inh – PRMT1 methyltransferase inhibitors, primary screen, biochemical, fluorescence polarization; inhibition, % at 2.79 µM; recombinant PRMT1, activity-based probe fluorescence polarization; Protein arginine N-methyltransferase 1 (Homo sapiens), Q99873; AID 652257, 2013; 370,000 tested, 1.3% active;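 active = inhibition above about 21% made by adding two undisclosed values, limit read from the data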
ABHD5 PLIN5 conf – ABHD5-PLIN5 interaction inhibitors, confirmation, biochemical, luminescence. shares compounds with ABHD5-PLIN5 inh. inhibition, % at 4 µM. 2,200 tested, 67% active; in the data active = inhibition above about 23%;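 also: 0% = DMSO vehicle wells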
HNF4 split-luc – HNF4 dimerization inhibitors, counter-screen for ABHD5-PLIN5 interaction inhibitor project, biochemical, split-luciferase complementation, luminescence. inhibition, % at 4 µM. 2,200 tested, 77% active. shares compounds with ABHD5-PLIN5 inh;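 active = mean inhibition across replicate wells exceeding the computed hit threshold, cut at about 13% in these data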;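 also: light from luciferase halves that rejoin when HNF4 fusion proteins dimerize; 0% = DMSO only wells and the 100% control is not given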
Target sequence (P41235 whole entry, looked up, the tested form may be a part): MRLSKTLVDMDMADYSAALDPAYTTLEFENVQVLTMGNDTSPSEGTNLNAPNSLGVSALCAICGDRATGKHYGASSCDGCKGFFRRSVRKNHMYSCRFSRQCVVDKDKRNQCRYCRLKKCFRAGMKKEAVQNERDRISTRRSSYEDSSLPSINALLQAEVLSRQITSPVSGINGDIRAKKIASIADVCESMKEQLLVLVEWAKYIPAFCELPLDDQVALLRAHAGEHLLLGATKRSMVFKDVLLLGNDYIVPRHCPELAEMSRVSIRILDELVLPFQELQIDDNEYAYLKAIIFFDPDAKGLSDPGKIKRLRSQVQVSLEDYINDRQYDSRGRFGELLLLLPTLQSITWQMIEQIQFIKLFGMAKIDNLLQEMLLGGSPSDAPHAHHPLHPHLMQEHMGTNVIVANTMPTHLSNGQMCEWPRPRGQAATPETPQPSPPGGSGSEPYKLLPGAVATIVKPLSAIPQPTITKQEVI
* marks the source's active call; other numbers are inactive results.

What do the screens show for `CCCCC1C(=O)N(c2ccccc2)N(c2ccc(O)cc2)C1=O` (configuration not stated)?
MBD2 inh: -0.5; ABHD5-PLIN5 inh: 96.6*; LEDGF integ inh: -1.1; UHRF1 binding: -2.5; PRMT1 inh: 20.7; ABHD5 PLIN5 conf: 82.2*; HNF4 split-luc: 100.3*

Results for CC(C)N1C/C(=C/c2cccnc2)C(=O)/C(=C/c2cccnc2)C1 ?
MBD2 inh: -1.3; ABHD5-PLIN5 inh: 41.5*; LEDGF integ inh: 1.6; RBBP9 inh: -3.1; UHRF1 binding: 2.7; PRMT1 inh: 2.2; ABHD5 PLIN5 conf: 85.8*; HNF4 split-luc: 66.9*

How did O=C(C(Br)=Cc1ccccc1)c1ccccc1 do in these assays?
MBD2 inh: -1.6; ABHD5-PLIN5 inh: 50.8*; LEDGF integ inh: 4.1; UHRF1 binding: 1.7; PRMT1 inh: 8.4; ABHD5 PLIN5 conf: 83.0*; HNF4 split-luc: 97.6*

What do the screens show for `O=C(/C=C/c1cc(Br)ccc1O)c1ccco1`?
MBD2 inh: 5.2; ABHD5-PLIN5 inh: 81.8*; LEDGF integ inh: 2.6; RBBP9 inh: -7.6; UHRF1 binding: -1.8; PRMT1 inh: 2.5; ABHD5 PLIN5 conf: 98.2*; HNF4 split-luc: 97.0*

Results for O=C1CC(Cc2ccccc2)C(=O)N1CCc1ccc2c(c1)OCO2 (configuration not stated) ?
MBD2 inh: 7.0; ABHD5-PLIN5 inh: -1.6; LEDGF integ inh: -0.4; RBBP9 inh: -4.9; UHRF1 binding: 3.1; PRMT1 inh: -0.5

Results for CCN(CCn1cccn1)C(=O)c1cc(COc2ccc(F)c(F)c2)on1 ?
MBD2 inh: 0.8; ABHD5-PLIN5 inh: 1.6; LEDGF integ inh: -0.8; UHRF1 binding: 0.5; PRMT1 inh: -1.4

How did C=CCN1[C@@H](Cc2ccccc2)COc2cccc(N3CCCC3)c2S1(=O)=O do in these assays?
MBD2 inh: 3.8; LEDGF integ inh: -3.4; UHRF1 binding: 3.6; PRMT1 inh: 3.2

Results for COc1ccc(CNC(=O)c2cccnc2Sc2ccc(Cl)cc2)cc1 ?
ABHD5-PLIN5 inh: 88.6*; RBBP9 inh: -2.5; ABHD5 PLIN5 conf: -5.7; HNF4 split-luc: 10.2

Results for NC(=O)C1CCN(c2nc(-c3ccc4c(c3)OCCCO4)cs2)CC1 ?
MBD2 inh: 2.1; LEDGF integ inh: -3.0; UHRF1 binding: 0.5; PRMT1 inh: -1.9

How did COc1ccc(Br)cc1/C=C/C(=O)c1ccc(NC(C)=O)cc1 do in these assays?
MBD2 inh: -1.9; ABHD5-PLIN5 inh: 27.0*; LEDGF integ inh: 2.9; RBBP9 inh: -12.5; UHRF1 binding: -1.7; PRMT1 inh: -5.1; ABHD5 PLIN5 conf: 85.5*; HNF4 split-luc: 81.3*

What do the screens show for `CN1CCN(CCCNC(=O)c2ccc(/C=C3\Sc4ccccc4N(Cc4ccccc4F)C3=O)cc2)CC1`?
MBD2 inh: -3.0; ABHD5-PLIN5 inh: 32.7*; LEDGF integ inh: 0.6; RBBP9 inh: -8.6; UHRF1 binding: -3.4; PRMT1 inh: 1.0; ABHD5 PLIN5 conf: 5.2; HNF4 split-luc: -6.2

How did CC(C)(C)Cc1c(-c2ccc(Cl)cc2)nc2ccc(Cl)cn12 do in these assays?
MBD2 inh: 5.2; ABHD5-PLIN5 inh: -9.6; LEDGF integ inh: 2.1; UHRF1 binding: 14.6; PRMT1 inh: -1.6

How did CC(=O)O[C@@H]1C[C@H]2C(C)(C)C(=O)C=C[C@]2(C)[C@H]2CC[C@@]3(C)[C@H](c4ccoc4)OC(=O)[C@H]4O[C@]43[C@@]21C do in these assays?
MBD2 inh: 2.7; ABHD5-PLIN5 inh: 27.2*; LEDGF integ inh: 3.9; RBBP9 inh: -3.6; UHRF1 binding: 1.4; PRMT1 inh: 0.5; ABHD5 PLIN5 conf: 43.4*; HNF4 split-luc: 29.6*

Results for C[C@H](CO)N1C[C@H](C)[C@@H](CN(C)Cc2ccc(C(=O)Nc3ccccc3N)cc2)Oc2c(NC(=O)C3CCCCC3)cccc2C1=O ?
MBD2 inh: 0.8; ABHD5-PLIN5 inh: 72.5*; LEDGF integ inh: -0.6; UHRF1 binding: -1.4; PRMT1 inh: 0.8; ABHD5 PLIN5 conf: 0.8; HNF4 split-luc: 3.1

What do the screens show for `FC(F)(F)c1ccccc1NC(=S)OC1CCC12CCC(c1ccccc1)CC2` (configuration not stated)?
MBD2 inh: 2.1; LEDGF integ inh: 1.0; UHRF1 binding: 0.7; PRMT1 inh: 3.3

Results for COC(=O)c1ccccc1-c1ccc(/C=N/NC(=O)c2cc3ccccc3o2)o1 ?
MBD2 inh: 3.3; ABHD5-PLIN5 inh: -2.9; LEDGF integ inh: 0.6; RBBP9 inh: -25.1; UHRF1 binding: -3.0; PRMT1 inh: 0.1

How did Cc1cc(Nc2ccc(OC(F)F)cc2)cc(=O)n1-c1ccc(OC(F)F)cc1 do in these assays?
MBD2 inh: 2.2; LEDGF integ inh: 0.6; UHRF1 binding: -2.5; PRMT1 inh: -1.2

Results for CC1=CC(C)(C)Nc2ccc(OC(=O)CN3C(=O)c4cccc5cccc(c45)C3=O)cc21 ?
MBD2 inh: -5.1; ABHD5-PLIN5 inh: 31.5*; LEDGF integ inh: 7.9; RBBP9 inh: 1.9; UHRF1 binding: -5.7; PRMT1 inh: 11.2; ABHD5 PLIN5 conf: 70.9*; HNF4 split-luc: 8.1

How did Cc1cc(C)c2nc(-c3ccccn3)cc(C(=O)NCc3ccco3)c2c1 do in these assays?
MBD2 inh: -0.1; ABHD5-PLIN5 inh: 45.1*; LEDGF integ inh: 2.6; RBBP9 inh: -9.1; UHRF1 binding: -3.0; PRMT1 inh: -0.6; ABHD5 PLIN5 conf: 21.3; HNF4 split-luc: 25.6*

What do the screens show for `N=C1/C(=C/c2ccc(-c3cccc(C(=O)O)c3)o2)C(=O)N=C2SC(CC(=O)N3CCOCC3)=NN12`?
MBD2 inh: 6.0; ABHD5-PLIN5 inh: 9.0; LEDGF integ inh: 4.8; UHRF1 binding: 19.4; PRMT1 inh: 10.0

How did CCN=C1NC(c2ccc(Cl)cc2)C(C(=O)OC)=C(C)N1Cc1cccc(C(F)(F)F)c1 (configuration not stated) do in these assays?
MBD2 inh: 1.6; LEDGF integ inh: -1.4; UHRF1 binding: 0.7; PRMT1 inh: -3.0

Results for C=CCC(Nc1ccccc1)C12C=CC(O1)C(C(=O)OC)=C2C(=O)OC (configuration not stated) ?
MBD2 inh: -5.1; ABHD5-PLIN5 inh: 26.2*; LEDGF integ inh: 0.5; RBBP9 inh: -2.1; UHRF1 binding: -3.9; PRMT1 inh: 0.3; ABHD5 PLIN5 conf: 85.6*; HNF4 split-luc: 89.5*

Compound activity (PubChem)
